This note sets out measurements from ChEMBL document CHEMBL4610116, “Salicylanilide Analog Minimizes Relapse of Clostridioides difficile Infection in Mice” (J Med Chem, 2020).

Values after ≈ are worked out from the molar mass of the structure shown. Active and inactive are the calls of the source. No cut-off for these calls is given here.

The nature of series [1]: Half life in non-antibioticc-treated C57Bl/6J mouse at 0.3 mg/kg, iv and measured after 5 mins to 24 hrs by LC/MS-SRM analysis. It is filed as ADME, organism-based. The settings on record: in vivo. The method in brief: (§1)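 Non-antibiotic-treated C57Bl/6J mice given a single i.v. dose of 0.3 mg/kg; n = 3 per time point. Bled at 5, 10, 30 min and 1, 2, 4, 8, 24 h. Plasma mixed with 2 volumes acetonitrile containing internal standard, centrifuged, supernatant quantified by LC/MS-SRM.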

Series [2] is described as follows: Cmax in cefoperazone-treated C57Bl/6J mouse at 1 mg/kg, po dosed each day for 5 days by LC/MS-SRM analysis. The format is ADME, organism-based. Details: dose 1 mg/kg, route oral. The conditions noted are these: in vivo. In short, it runs like this:
(§2)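 C57Bl/6J mice pre-treated with cefoperazone 0.5 mg/mL in drinking water for 10 days, then a 2-day washout. Oral dose of 1 mg/kg given daily for 5 days. Bled at 5, 10, 30 min and 1, 2, 4, 10, 24 h after dosing on the first and final days; n = 3 per time point. Plasma mixed with 2 volumes acetonitrile containing internal standard, centrifuged, supernatant analysed by LC/MS-SRM.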

Series [3] deals with Clostridioides difficile. The series is described as follows: Antimicrobial activity against Clostridioides difficile CD10463 incubated for 20 to 24 hrs by broth microdilution method. It is filed as functional. In short, it runs like this:
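Broth microdilution in pre-reduced BHIS using two-fold serial dilutions and ~5 × 10⁵ cfu/mL inoculum. Incubated 20–24 h at 37°C, anaerobic (8% H₂, 8% CO₂, 84% N₂). MIC read by the Lambert-Pearson method; duplicates.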
For orientation: In broth dilution the organism is exposed to a series of concentrations in liquid medium.

The test system of series [4] is Clostridioides difficile. The series is described as follows: Suppression of relapse of Clostridioides difficile 630 infection in cefoperazone-treated C57BL/6J mouse model of recurrent Clostridioides difficile 630 infection assessed as reduction in group-Proteobacteria level at 5 mg/kg, po for 5 days from day 4 to 9 after infection with spores measured on day day 14. It is filed as functional, organism-based. The method in brief:
(§3)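 Recurrent CDI model in cefoperazone-treated C57BL/6J mice challenged with strain 630 and gavaged on days 4–9 (n = 6 per group). Cecal tissue snips collected at necropsy underwent 16S rRNA gene community sequencing on Illumina MiSeq.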

The nature of series [5]: Clearance in non-antibioticc-treated C57Bl/6J mouse at 0.3 mg/kg, iv and measured after 5 mins to 24 hrs by LC/MS-SRM analysis. The format is ADME, organism-based. The settings on record: in vivo. The method in brief: as §1
Series [6] can be described thus: Effect on gut microbiota in cefoperazone-treated C57BL/6J mouse model of recurrent Clostridioides difficile 630 infection assessed as increase in alpha-diversity at 5 mg/kg, po for 5 days from day 4 to 9 after infection with spores measured on day day 14 by 16S rRNA Illumina sequencing analysis. The settings on record: in vivo, 120 h. The format is ADME, organism-based. In short, it runs like this:
as §3

Series [7] in a line: Effect on gut microbiota in cefoperazone-treated C57BL/6J mouse model of recurrent Clostridioides difficile 630 infection assessed as increase in abundance of phylum Firmicutes at 5 mg/kg, po for 5 days from day 4 to 9 after infection with spores measured on day day 14 by 16S rRNA Illumina sequencing analysis. The settings on record: in vivo, 120 h. The format is ADME, organism-based. In short, it runs like this:
as §3

Series [8] in a line: AUC in cefoperazone-treated C57Bl/6J mouse at 1 mg/kg, po dosed each day for 5 days by LC/MS-SRM analysis. The format is ADME, organism-based. The settings on record: in vivo. The method in brief:
as §2

The subject of series [9] is Clostridioides difficile. The series is described as follows: Suppression of relapse of Clostridioides difficile 630 infection in cefoperazone-treated C57BL/6J mouse model of recurrent Clostridioides difficile 630 infection assessed as reduction in toxin activity in cecal content at 5 mg/kg, po for 5 days from day 4 to 9 after infection with spores measured on day day 14. It is filed as functional, organism-based. The method in brief:
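Mice challenged with strain 630 spores after cefoperazone; drug given 5 mg/kg by gavage, days 4–9, vehicle hydroxypropyl-cyclodextrin. Cecal content at day 14 diluted 1:10 in PBS, filtered, then serially diluted to 10⁻⁶. Dilutions preincubated 40 min at room temperature with PBS or antitoxin, then added to Vero cells overnight at 37°C. Titer is the reciprocal of the highest dilution rounding 80% of cells.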

Series [10] relates to Clostridioides difficile. The series is described as follows: Suppression of relapse of Clostridioides difficile 630 infection in cefoperazone-treated C57BL/6J mouse model of recurrent Clostridioides difficile 630 infection assessed as reduction in group-Bacteroidaceae level at 5 mg/kg, po for 5 days from day 4 to 9 after infection with spores measured on day day 14. The format is functional, organism-based. In short, it runs like this:
as §3

Series [11] concerns Clostridioides difficile. As to the kind of experiment: Suppression of relapse of Clostridioides difficile 630 infection in cefoperazone-treated C57BL/6J mouse model of recurrent Clostridioides difficile 630 infection assessed as reduction in body weight loss at 5 mg/kg, po for 5 days from day 4 to 9 after infection with spores. It is filed as functional, organism-based. In short, it runs like this: (§4)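 Five-week-old C57BL/6J mice of both sexes given cefoperazone 0.5 mg/ml in drinking water for 5 days, then a 2-day washout. Oral challenge with C. difficile 630 spores on day 0. Oral gavage in 2-(hydroxypropyl)-cyclodextrin vehicle on days 4–9; n = 6 per group. Body weight recorded daily. Feces or cecal contents suspended 1:10 in PBS, serially diluted and plated on TCCFA, incubated anaerobically at 37°C for 24 h; results as CFU/g.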

Series [12] deals with Clostridioides difficile. The series is described as follows: Suppression of relapse of Clostridioides difficile 630 infection in cefoperazone-treated C57BL/6J mouse model of recurrent Clostridioides difficile 630 infection assessed as incidence of animals with microbial load (total vegetative cells plus spores) load below the limit of detection at 5 mg/kg, po for 5 days from day 4 to 9 after infection with spores measured on day 13 post drug cessation. It is filed as functional. In short, it runs like this: as §4

A short description of series [13]: Oral bioavailability in cefoperazone-treated C57Bl/6J mouse at 1 mg/kg dosed each day for 5 days by LC/MS-SRM analysis. The format is ADME, organism-based. The conditions noted are these: in vivo.
Series [14] can be described thus: MRT in non-antibioticc-treated C57Bl/6J mouse at 0.3 mg/kg, iv and measured after 5 mins to 24 hrs by LC/MS-SRM analysis. The settings on record: in vivo. The format is ADME, organism-based. In short, it runs like this: as §1
Series [15] can be described thus: MRT in cefoperazone-treated C57Bl/6J mouse at 1 mg/kg, po dosed each day for 5 days by LC/MS-SRM analysis. The format is ADME, organism-based. The settings on record: in vivo. In short, it runs like this: as §2
A short description of series [16]: Volume of distribution at steady state in non-antibioticc-treated C57Bl/6J mouse at 0.3 mg/kg, iv and measured after 5 mins to 24 hrs by LC/MS-SRM analysis. The format is ADME, organism-based. The conditions noted are these: in vivo. The method in brief:
as §1

A short description of series [17]: Tmax in non-antibioticc-treated C57Bl/6J mouse at 0.3 mg/kg, iv and measured after 5 mins to 24 hrs by LC/MS-SRM analysis. The settings on record: in vivo. The format is ADME, organism-based. In short, it runs like this:
as §1

Series [18] in a line: Cmax in cecum of cefoperazone-treated C57Bl/6J mouse at 1 mg/kg, po dosed each day for 5 days and measured at 4 hrs post last dose by LC/MS-SRM analysis. The format is ADME, organism-based, Caecum. Details: dose 1 mg/kg, route oral. In short, it runs like this:
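Cefoperazone-pretreated mice (0.5 mg/mL in drinking water, 10 days; 2-day washout) dosed orally at 1 mg/kg daily for 5 days. On the final day, mice euthanized at 30 min, 4 h and 24 h post-dose and cecal contents collected. Samples homogenized in 4 volumes acetonitrile containing internal standard, centrifuged, supernatant analysed by LC/MS-SRM.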

Series [19] is described as follows: Ratio of Cmin in cecum of cefoperazone-treated C57Bl/6J mouse at 1 mg/kg, po dosed each day for 5 days and measured over 24 hrs post last dose by LC/MS-SRM analysis to MIC for antimicrobial activity against Clostridioides difficile CD10463 incubated for 20 to 24 hrs by broth microdilution method. It is filed as ADME, organism-based. The conditions noted are these: in vivo.

Series [20] relates to Clostridioides difficile. As to the kind of experiment: Suppression of relapse of Clostridioides difficile 630 infection in cefoperazone-treated C57BL/6J mouse model of recurrent Clostridioides difficile 630 infection assessed as reduction in microbial load (total vegetative cells plus spores) in cecal content at 5 mg/kg, po for 5 days from day 4 to 9 after infection with spores measured on day day 14. The format is functional, organism-based. The method in brief:
as §4

A word on the half-life: it is the time in which the quantity being followed falls by half. High values mean slow decline, low ones rapid decline. A word on the Cmax: it is the maximum level reached in the sampled fluid or tissue. The term MIC denotes the least concentration at which growth counts as inhibited. Read a high MIC as weaker potency. For orientation: clearance means the rate of elimination divided by the concentration. The low end stands for a low capacity for elimination, the high end for a high capacity for elimination. In general, AUC refers to the area under the concentration-time curve, a measure of exposure. Read a low AUC as low exposure. One may read the bioavailability as the share of a dose that reaches the circulation, judged against a reference dose that is usually intravenous. The low end stands for poor availability, the high end for good availability. The MRT is the average time that molecules of a dose stay in the body. Usually Vdss stands for the apparent volume that relates the amount in the body to the concentration in plasma or blood. A low value points to little distribution into tissue. For orientation: Tmax means the time at which the peak concentration occurs.

For `O=C(Nc1cc(C(F)(F)F)c(Oc2ccc(Cl)cc2)c(C(F)(F)F)c1)c1cc(Cl)cc(Cl)c1O`, the half-life in series [1] is 5 h. In addition, the Cmax amounted to 1.78 µM in [2] and 50 µM in series [18]. This compound yielded an MIC in series [3] of 0.03 µM (≈ 0.0163 µg/mL). Also, the result in [4], in [9], in series [10], in [11] and in [20] was Active. Besides, the clearance in [5] came to 1 mL/min/kg. Also, the Activity entry was “Non-Toxic” in series [6], “Non-Toxic” in series [7] and 50% in [12]. The same compound gave an AUC at 120 h in series [8] of 23.2 µM·h. The bioavailability in [13] came out at 76%. The MRT in series [14] was 5.26 h; in series [15], 9.7 h. Also, the Vdss in series [16] was 7.9 mL. Also, the Tmax in series [17] was 0.17 h. Besides, the Ratio in series [19] was 100.
